Results: article PMC2905675 (Cell, 2010)
“Also recorded” adds a separate entry of the source. Like-named read-outs stand apart in the source and are kept apart here. No end group written: not given here.

What was measured:
[1] = system: capsaicin-sensitive trigeminal neurons; assay: Whole cell patch clamp recordings from capsaicin-sensitive trigeminal neurons; type: cell-based, mouse; conditions: capsaicin 1 μM
[2] = system: X. laevis frog TRPV1 (xTRPV1); assay: Two-electrode voltage clamp, Xenopus oocytes expressing wild type frog TRPV1; type: cell-based; conditions: +80 mV
Method in brief: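 Frog TRPV1 coding sequence cloned from trigeminal and dorsal root ganglion RNA. cRNA made by T7 transcription; stage V–VI oocytes injected with 3–50 ng per oocyte and recorded 3-7 days later in normal frog Ringer's buffered with HEPES (pH 7.4) or MES (pH 5.5). Toxins expressed recombinantly in E. coli, His tag removed by TEV protease, concentration set from predicted 280 nm extinction coefficient.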

rat TRPV1 (A657P) = assay: Whole cell patch clamp, HEK293 cells expressing rat TRPV1; type: cell-based; conditions: +80 mV
rat TRPV1 [3] = molecular target: T1, rat TRPV1 (Rattus norvegicus, UniProt O35433); assay: Whole-cell patch-clamp recording from TRPV1-expressing HEK293 cells; type: cell-based
TRPV1 = type: cell-based, rat; conditions: outside-out patches containing a single functional TRPV1 channel; capsaicin 1 μM
rat TRPV1 [4] = molecular target: T1, rat TRPV1; assay: Calcium imaging dose-response in TRPV1-expressing HEK293 cells; type: cell-based; conditions: ruthenium red 10 μM co-applied
FLAG-TRPV1 (rat) (rat) [5] = molecular target: FLAG-TRPV1 (rat) (rat) (UniProt O35433)
rat Kv2.1 F274R = type: cell-based; conditions: VaTx1 20 μM; n = 3-5 cells per trace
rat Kv2.1 E277K = type: cell-based; conditions: VaTx1 20 μM; n = 3-5 cells per trace
rat Kv2.1 I273Y = type: cell-based; conditions: VaTx1 20 μM; n = 3-5 cells per trace
FLAG-TRPV1 (rat) (rat) [6] = molecular target: FLAG-TRPV1 (rat) (rat) (UniProt O35433); remark: listed apart in the source

T1 sequence (O35433 whole entry): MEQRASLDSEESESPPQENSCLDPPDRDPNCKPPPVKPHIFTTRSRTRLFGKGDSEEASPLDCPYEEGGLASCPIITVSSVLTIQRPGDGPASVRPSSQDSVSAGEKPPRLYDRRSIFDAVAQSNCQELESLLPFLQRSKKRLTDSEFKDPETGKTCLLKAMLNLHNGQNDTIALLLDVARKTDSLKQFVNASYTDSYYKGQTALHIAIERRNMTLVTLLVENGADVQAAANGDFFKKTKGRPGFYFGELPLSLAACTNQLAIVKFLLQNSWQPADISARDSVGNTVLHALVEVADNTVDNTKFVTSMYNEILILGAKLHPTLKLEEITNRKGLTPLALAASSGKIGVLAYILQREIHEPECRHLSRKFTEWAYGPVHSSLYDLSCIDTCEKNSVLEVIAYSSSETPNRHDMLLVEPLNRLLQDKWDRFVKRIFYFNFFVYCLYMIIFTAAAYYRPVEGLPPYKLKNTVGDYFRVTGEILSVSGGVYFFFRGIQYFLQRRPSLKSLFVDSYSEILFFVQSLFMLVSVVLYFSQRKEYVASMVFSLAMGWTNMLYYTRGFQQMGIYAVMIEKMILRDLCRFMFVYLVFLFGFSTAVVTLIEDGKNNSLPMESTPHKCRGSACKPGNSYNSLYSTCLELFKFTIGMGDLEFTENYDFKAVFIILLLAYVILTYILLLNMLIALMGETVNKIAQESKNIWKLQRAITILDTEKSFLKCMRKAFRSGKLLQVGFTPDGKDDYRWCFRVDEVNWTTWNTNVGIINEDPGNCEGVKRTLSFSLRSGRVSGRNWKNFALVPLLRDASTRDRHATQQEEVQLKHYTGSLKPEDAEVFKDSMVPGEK
FLAG-TRPV1 (rat) (rat), sequence (O35433 whole entry): as above
recombinant DkTx, sequence (P0CH43 whole entry): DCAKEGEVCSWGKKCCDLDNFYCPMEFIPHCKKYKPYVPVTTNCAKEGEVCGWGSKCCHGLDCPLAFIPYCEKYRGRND
native DkTx (double-knot toxin), sequence (P0CH43 whole entry): as above

Compound: COc1cc(CNC(=O)CCCC/C=C/C(C)C)ccc1O [capsaicin]
- time for evoked currents to return to baseline after washout [1]: ≤ 10 s
- sensitivity of frog TRPV1 (xTRPV1) [2]: responds
- sensitivity of rat TRPV1 (A657P) (rat TRPV1 (A657P); DkTx 2 μM, VaTx3 2 μM, capsaicin 1 μM): retained sensitivity
- τoff, time constant of current decay on washout (rat TRPV1 [3]): 0.17 min
- unitary conductance of single channel events (TRPV1): 118 pS

Compound: N.N.N.N.N.N.N.N.N.N.N.N.N.N.[Cl-].[Cl-].[Cl-].[Cl-].[Cl-].[Cl-].[O-2].[O-2].[Ru+3].[Ru+3].[Ru+4] [ruthenium red]
- effect on DkTx-evoked calcium increases (rat TRPV1 [4]): inhibits toxin-evoked responses

Compound: K1 (Knot 1, N-terminal ICK peptide of DkTx-HYR)
- EC50 of TRPV1 activation, calcium imaging of TRPV1-expressing HEK293 cells (FLAG-TRPV1 (rat) (rat) [5]): 8.9 µM

Compound: K2 (Knot 2, C-terminal ICK peptide of DkTx-HYR)
- EC50 of TRPV1 activation, calcium imaging of TRPV1-expressing HEK293 cells (FLAG-TRPV1 (rat) (rat) [5]): 0.97 µM

Compound: VaTx1: vanillotoxin, ICK peptide from the Trinidad Chevron tarantula (Psalmopoeus cambridgei) that activates TRPV1 and inhibits Kv2.1 (SECRWFMGGCDSTLDCCKHLSCKMGLYYCAWDGTF; ends and bridges not checked; cysteine pairing not given here)
- effect of F274R mutation on VaTx1-mediated inhibition of Kv2.1 (rat Kv2.1 F274R): eliminated VaTx1-mediated inhibition
- effect of E277K mutation on VaTx1-mediated inhibition of Kv2.1 (rat Kv2.1 E277K): eliminated VaTx1-mediated inhibition
- VaTx1 activation of TRPV1 (A657P) (rat TRPV1 (A657P); VaTx1 100 μM): abolished
- effect of I273Y mutation on VaTx1-mediated inhibition of Kv2.1 (rat Kv2.1 I273Y): modest effect; also recorded: no substantial effect
- activation of wild type rat TRPV1 currents (rat TRPV1 [3]; VaTx1 100 μM, whole cell patch clamp, +80 mV): activation

Compound: native DkTx (double-knot toxin) (from UniProt P0CH43 1-79) (peptide)
- EC50 of TRPV1 activation, calcium imaging of TRPV1-expressing HEK293 cells (FLAG-TRPV1 (rat) (rat) [6]): 0.23 µM

Compound: recombinant DkTx (from UniProt P0CH43 1-79) (peptide)
- EC50 of TRPV1 activation, calcium imaging of TRPV1-expressing HEK293 cells (FLAG-TRPV1 (rat) (rat) [6]): 0.14 µM
